In ChEMBL document CHEMBL1156857, “N-Acetamideindolecarboxylic acid allosteric 'finger-loop' inhibitors of the hepatitis C virus NS5B polymerase: discovery and initial optimization studies” (Bioorg Med Chem Lett, 2010):
≈ marks a conversion by molar mass, not a printed value.

Key:
[1] = Inhibition of histidine-tagged HCV NS5Bdelta21 by scintillation proximity assay; design: species or system Hepacivirus hominis
Procedure, shortened: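 Soluble truncated NS5B at 12 nM. Reaction contains 0.01% w/v BSA, with no dodecyl-β-D-maltoside or IGEPAL. Other conditions follow an earlier method. IC50 is the mean of duplicate experiments on two separate weighings.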

Hepatitis C virus = test: Antiviral activity against Hepatitis C virus subtype 1b infected in human Huh7 cells assessed as inhibition of viral RNA replication; type: functional, organism-based, Hepacivirus hominis, genotype 1b, Huh-7; details: Hepatitis C virus, genotype 1b, Huh-7; read-out: EC50
Procedure, shortened: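 Stable subgenomic HCV genotype 1b replicon in Huh-7 cells carrying a modified luciferase reporter. EC50 from duplicate or more determinations. Some inhibitors were also run in a 72 h replicon format, with HCV RNA normalized to total cellular RNA. Cytotoxicity checked as TC50.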

[2] = Equilibrium solubility at pH 7.2 with amorphous solid after 24 hrs by shake flask method; type: physicochemical; details: buffer
[3] = (§1) Permeability from apical to basolateral side of the human Caco-2 cells at pH 7.4; type: ADME, cell-based; details: Caco-2, pH 7.4, read-out: permeability
Procedure, shortened: (§2)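 Caco-2 permeability measured in the apical-to-basal direction at pH 7.4.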

Cytochrome P450 2C9 = Cytochrome P450 2C9 (Homo sapiens, UniProt P11712); test: Inhibition of CYP2C9; type: ADME
Sequence of Cytochrome P450 2C9 (P11712 whole entry): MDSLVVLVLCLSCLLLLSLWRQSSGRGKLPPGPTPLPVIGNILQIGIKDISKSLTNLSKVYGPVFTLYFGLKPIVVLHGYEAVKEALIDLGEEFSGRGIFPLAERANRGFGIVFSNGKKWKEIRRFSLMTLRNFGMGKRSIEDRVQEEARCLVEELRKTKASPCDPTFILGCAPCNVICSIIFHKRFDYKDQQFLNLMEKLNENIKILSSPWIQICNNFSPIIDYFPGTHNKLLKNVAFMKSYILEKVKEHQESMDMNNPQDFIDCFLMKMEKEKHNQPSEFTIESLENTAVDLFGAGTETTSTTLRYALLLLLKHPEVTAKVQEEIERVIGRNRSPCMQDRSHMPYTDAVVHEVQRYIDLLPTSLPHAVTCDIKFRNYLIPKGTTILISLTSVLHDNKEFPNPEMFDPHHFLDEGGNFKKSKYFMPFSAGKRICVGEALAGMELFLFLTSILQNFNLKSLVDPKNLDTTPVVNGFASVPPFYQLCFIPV
Procedure, shortened: (§3)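 IC50s measured against CYP 1A2, 2C9, 2C19, 2D6 and 3A4 isozymes. The value reported is the lowest IC50, taken against the most sensitive isozyme.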

[4] = Half life in human liver microsomes at 2 uM; type: ADME, Microsome
Procedure, shortened: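 Human liver microsomes incubated with test compound at 2 µM. Stability reported as T1/2 in min.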

[5] = Inhibition of calf thymus DNA-directed RNA polymerase 2; design: species or system Bos taurus
[6] = Half life in rat liver microsomes at 2 uM; type: ADME, Microsome
Cytochrome P450 3A4 = Cytochrome P450 3A4 (Homo sapiens, UniProt P08684); test: Inhibition of CYP3A4; type: ADME; procedure, shortened: as §3
Sequence of Cytochrome P450 3A4 (P08684 whole entry): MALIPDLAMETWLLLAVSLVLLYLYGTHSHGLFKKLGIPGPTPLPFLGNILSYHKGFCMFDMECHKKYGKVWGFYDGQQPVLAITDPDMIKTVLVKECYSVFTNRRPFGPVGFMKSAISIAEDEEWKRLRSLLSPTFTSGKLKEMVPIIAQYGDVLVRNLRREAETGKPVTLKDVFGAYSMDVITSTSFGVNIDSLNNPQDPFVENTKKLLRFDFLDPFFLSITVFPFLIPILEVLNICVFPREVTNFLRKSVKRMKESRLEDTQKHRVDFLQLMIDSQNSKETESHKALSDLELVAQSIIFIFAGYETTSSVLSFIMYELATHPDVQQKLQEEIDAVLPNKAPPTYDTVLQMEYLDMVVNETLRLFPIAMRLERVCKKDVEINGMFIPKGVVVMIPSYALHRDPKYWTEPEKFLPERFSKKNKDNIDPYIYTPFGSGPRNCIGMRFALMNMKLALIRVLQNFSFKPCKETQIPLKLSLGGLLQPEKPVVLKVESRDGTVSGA

[7] = Lipophilicity, log D at pH 7.4; type: physicochemical; details: buffer
Caco-2 = test: as §1; type: ADME, cell-based; details: caco-2, pH 7.4, BLD = below limit of detection; procedure, shortened: as §2
Cytochrome P450 2C19 = Cytochrome P450 2C19 (Homo sapiens, UniProt P33261); test: Inhibition of CYP2C19; type: ADME; procedure, shortened: as §3
Sequence of Cytochrome P450 2C19 (P33261 whole entry): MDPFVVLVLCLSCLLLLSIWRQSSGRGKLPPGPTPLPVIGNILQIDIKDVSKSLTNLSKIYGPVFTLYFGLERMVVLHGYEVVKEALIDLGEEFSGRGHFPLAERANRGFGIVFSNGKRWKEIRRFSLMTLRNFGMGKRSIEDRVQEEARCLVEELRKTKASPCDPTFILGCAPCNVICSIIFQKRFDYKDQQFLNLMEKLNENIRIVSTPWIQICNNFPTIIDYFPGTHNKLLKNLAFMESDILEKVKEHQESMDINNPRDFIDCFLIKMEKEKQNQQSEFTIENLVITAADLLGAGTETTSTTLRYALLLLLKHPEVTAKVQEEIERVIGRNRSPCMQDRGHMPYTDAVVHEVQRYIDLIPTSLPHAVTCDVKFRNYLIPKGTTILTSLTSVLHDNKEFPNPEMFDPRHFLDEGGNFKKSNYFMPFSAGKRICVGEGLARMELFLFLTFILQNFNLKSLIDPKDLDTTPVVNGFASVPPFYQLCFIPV

SMILES | IC50 [1] | EC50 (Hepatitis C virus) | solubility thermodynamic at 24 h [2] | Papp A→B [3] | IC50 (Cytochrome P450 2C9) | half-life at 2 µM [4] | IC50 [5] | half-life at 2 µM [6] | IC50 (Cytochrome P450 3A4; read-out: IC50) | logD [7] | IC50 (Cytochrome P450 3A4) | permeability (Caco-2) | IC50 (Cytochrome P450 2C19)
O=C(O)c1ccc2c(C3CCCCC3)c(-c3ccoc3)n(CC(=O)N3CCOCC3)c2c1 | 30 nM | 600 nM | 105 µg/mL (≈ 241 µM) | 5.2 ×10⁻⁶ cm/s | ≥ 24000 nM | > 5 h | > 250000 nM | 4.8 h |  |  |  |  | 
CCN1CCN(C(=O)Cn2c(-c3ccoc3)c(C3CCCCC3)c3ccc(C(=O)O)cc32)CC1 | 30 nM | 410 nM | 12 µg/mL (≈ 25.9 µM) | 6.5 ×10⁻⁶ cm/s |  | > 5 h | > 250000 nM |  | ≥ 16000 nM |  |  |  | 
CN(C)C(=O)Cn1c(-c2ccoc2)c(C2CCCCC2)c2ccc(C(=O)O)cc21 | 20 nM | 800 nM | 240 µg/mL (≈ 608 µM) | 12.8 ×10⁻⁶ cm/s |  | 4.17 h | > 250000 nM |  |  | 1.45 | >= 26 uM |  | 
Cn1c(-c2ccoc2)c(C2CCCCC2)c2ccc(C(=O)O)cc21 | 16 nM | 4200 nM |  |  |  |  |  |  |  | 3.26 |  |  | 
CC(C)N1CCN(C(=O)Cn2c(-c3ccoc3)c(C3CCCCC3)c3ccc(C(=O)O)cc32)CC1 | 40 nM | 830 nM | 18 µg/mL (≈ 37.7 µM) | 7 ×10⁻⁶ cm/s |  | > 5 h | > 250000 nM |  | ≥ 8000 nM |  |  |  | 
O=C(O)c1ccc2c(C3CCCCC3)c(-c3ccccc3)n(CC(=O)N3CCC(N4CCCC4)CC3)c2c1 | 40 nM | 380 nM | 47 µg/mL (≈ 91.5 µM) | < 0.1 ×10⁻⁶ cm/s |  | 1.85 h | > 250000 nM |  |  |  |  |  | 
CN1CCN(C(=O)Cn2c(-c3ccoc3)c(C3CCCCC3)c3ccc(C(=O)O)cc32)CC1 | 40 nM | 450 nM | 7 µg/mL (≈ 15.6 µM) | 1.7 ×10⁻⁶ cm/s |  | 1.17 h | > 250000 nM |  |  |  |  |  | 
CN(CCO)C(=O)Cn1c(-c2ccoc2)c(C2CCCCC2)c2ccc(C(=O)O)cc21 | 20 nM | 1500 nM | 1300 µg/mL (≈ 3060 µM) |  |  | 4.58 h | > 250000 nM |  |  |  |  | BLD | 
O=C(O)c1ccc2c(C3CCCCC3)c(-c3cccs3)n(CC(=O)N3CCC(N4CCCC4)CC3)c2c1 | 20 nM | 460 nM | 60 µg/mL (≈ 115 µM) | 0.2 ×10⁻⁶ cm/s |  | > 5 h | > 250000 nM |  |  |  |  |  | ≥ 11000 nM
